In PubChem BioAssay AID624007 (Broad Institute, 2012):
Unmarked numbers belong to inactive results.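 Rule for the calls: active = compounds lowering the uptake signal whose fitted half-maximal concentration is at most twice their top valid dose; inconclusive = flat curve between 30% and 70% signal loss, or poor fit; inactive = opposite direction, flat near zero, or potency beyond limit.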

Test: DiI-HDL uptake inhibition in parental ldlA7 cells, dose response, counter-screen for SR-BI HDL uptake inhibitor project, cell-based, CHO ldlA7, fluorescence, dry powder, set 2 (AID 624007)
Conditions: 3 h
In short: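 Assay system: ldlA7 CHO cells without LDL receptor, no mSR-BI overexpression; Medium: HEPES-buffered (pH 7.4) F12 plus 0.5% fatty acid-free BSA; Reagent: DiI-labelled HDL, 10 µg/mL final; Schedule: 3 h co-incubation of compounds and DiI-HDL at 37 °C; Detection: DiI fluorescence, bottom read, Ex 550/Em 595 nm.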

CC(C)NC(=O)Nc1ccc2c(c1)C(=O)N([C@H](C)CO)C[C@H](C)[C@H](CN(C)S(=O)(=O)c1ccc(Cl)cc1)O2
DiI-HDL uptake signal change vs neutral control (%), lower = more inhibition (at 15 nM): 8.44%

CC(C)NC(=O)Nc1ccc2c(c1)C(=O)N([C@@H](C)CO)C[C@@H](C)[C@H](CN(C)S(=O)(=O)c1ccc(Cl)cc1)O2
DiI-HDL uptake signal change vs neutral control (%), lower = more inhibition (at 35000 nM): -2.49%

CC(C)NC(=O)Nc1cccc2c1O[C@@H](CN(C)S(=O)(=O)c1ccc(Cl)cc1)[C@H](C)CN([C@H](C)CO)C2=O
DiI-HDL uptake signal change vs neutral control (%), lower = more inhibition (at 420 nM): 9.23%
